The values below come from PMC6045484 (ACS Omega, 2018).

In data set [1] the test system is A. fumigatus ATCC 90906. Briefly: in vitro antifungal activity. It counts as cell-based, Aspergillus fumigatus. Conditions: Aspergillus fumigatus; for IC50: ATCC90906, read-out: A. fumigatus IC50; for MFC: ATCC90906, read-out: A. fumigatus MFC; for MIC: ATCC90906, read-out: A. fumigatus MIC. In a few lines:
(§1)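 Modified NCCLS broth method in Sabouraud dextrose. Inoculum set by OD630 to 1.5 × 10^3 CFU/mL. Test compound serially diluted in 20% DMSO/saline, duplicate wells, up to 20 μg/mL. Incubated 70–74 h at 35 °C; 530 nm read before and after. IC50 is 50% growth inhibition; MIC is no detectable growth. MFC from clear wells subcultured on agar. Amphotericin B control.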

Data set [2] concerns P. falciparum (D6). Kind of data set: in vitro antimalarial activity, plasmodial LDH. Format: cell-based, Plasmodium falciparum. The note with it: Plasmodium falciparum, D6, 72 h, read-out: P. falciparum (D6) IC50.
Data set [3] has as its system SA (ATCC29213). Briefly: in vitro antibacterial activity. It counts as cell-based. The note with it: Staphylococcus aureus; for IC50: ATCC29213, read-out: IC50 (concentration that affords 50% growth inhibition), SA; for MBC: ATCC29213, read-out: MBC (minimum bactericidal concentration), SA; for MIC: ATCC29213, read-out: MIC, SA. In a few lines: (§2)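 Test compound serially diluted in 20% DMSO/saline and plated in duplicate, up to 20 μg/mL. Inoculum in cation-adjusted Mueller–Hinton broth, pH 7.3, set by OD630 to 5 × 10^5 CFU/mL. Incubated 16–20 h at 35 °C; 530 nm read before and after. IC50 is 50% growth inhibition; MIC is no detectable growth. MBC from clear wells subcultured on agar. Ciprofloxacin control.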

For data set [4], the system named is P. falciparum (W2). Briefly: in vitro antimalarial activity, plasmodial LDH. It counts as cell-based, Plasmodium falciparum. The note with it: Plasmodium falciparum, W2, 72 h, read-out: P. falciparum (W2) IC50, CQ-resistant W2 strain, 72 h. Summed up:
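P. falciparum-infected erythrocytes (2% parasitemia, 2% hematocrit) in RPMI 1640 with 10% human serum and 60 μg/mL amikacin. Exposed to test compound dilutions for 72 h at 37 °C under 90% N2/5% O2/5% CO2. LDH measured with Malstat reagent (30 min, room temperature), then NBT/PES for 1 h in the dark, stopped with 5% acetic acid, read at 650 nm. IC50 from dose-response curves.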

The test system of data set [5] is C. neoformans ATCC90113. Kind of data set: in vitro antifungal activity. The note with it: Cryptococcus neoformans; for IC50: ATCC90113, read-out: C. neoformans IC50; for MFC: ATCC90113, read-out: C. neoformans MFC; for MIC: ATCC90113, read-out: C. neoformans MIC. Format: cell-based, Cryptococcus neoformans. In a few lines: as §1
Data set [6] has as its system MRSA (ATCC33591). Kind of data set: in vitro antibacterial activity. It counts as cell-based, methicillin-resistant Staphylococcus aureus. Conditions: Staphylococcus aureus, ATCC33591|MRSA, read-out: MIC, MRSA. In a few lines:
as §2

The test system of data set [7] is M. intracellulare (ATCC23068). Kind of data set: in vitro antibacterial activity, modified alamarBlue procedure. Format: cell-based, Mycobacterium intracellulare. The note with it: Mycobacterium intracellulare; for IC50: ATCC23068, read-out: IC50 (concentration that affords 50% growth inhibition), M. intracellulare; for MBC: ATCC23068, read-out: MBC (minimum bactericidal concentration), M. intracellulare; for MIC: ATCC23068, read-out: MIC, M. intracellulare. In a few lines: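 Modified alamarBlue microplate method. Test compound serially diluted in 20% DMSO/saline, duplicate wells, up to 20 μg/mL. Inoculum 2.0 × 10^6 CFU/mL in Middlebrook 7H9 with OADC, pH 7.3, containing 5% alamarBlue. Incubated 70–74 h at 37 °C, 10% CO2; fluorescence 544ex/590em read before and after. MIC: no blue-to-pink change. MBC by subculturing blue wells on agar. Ciprofloxacin control.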
For orientation: Resazurin is reduced to fluorescent resorufin, in cell work by metabolically active cells.

In data set [8] the test system is C. albicans ATCC90028. Kind of data set: in vitro antifungal activity. It counts as cell-based, Candida albicans. The note with it: Candida albicans; for IC50: ATCC90028, read-out: C. albicans IC50; for MFC: ATCC90028, read-out: C. albicans MFC; for MIC: ATCC90028, read-out: C. albicans MIC. In a few lines:
as §1

In data set [9] the test system is SK-MEL, KB, BT-549, SK-OV-3, VERO and LLC-PK1 cells. Kind of data set: cytotoxicity, neutral red uptake assay. Conditions: highest test concentration 4760 ng/mL. Format: cell-based, mammalian. In a few lines:
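Cells seeded at 25 000/well and allowed 24 h to reach confluence. Test compound was then added and incubated 48 h. Viable cells were counted by a modified neutral red uptake method. The panel was four human cancer lines and two noncancerous mammalian kidney lines. Doxorubicin served as positive control and DMSO as negative control.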

Data set [10] deals with L. donovani promastigotes. Briefly: in vitro antileishmanial activity, alamarBlue assay. Format: cell-based, Leishmania donovani. The note with it: Leishmania donovani, 48 h; for IC50: read-out: L. donovani IC50, promastigotes, 48 h; for IC90: read-out: L. donovani IC90, promastigotes, 48 h.

≈ marks a conversion by molar mass, not a printed value. Bounds are passed on as bounds.

As a reminder, the MFC is the smallest concentration meeting the test's criterion for killing the fungus. For orientation: MIC means the least concentration at which growth counts as inhibited. What is called IC90 is the concentration needed for an effect of 90%. For the compound `CCCCCCCOc1c(OC)cc(NC(C)CCCNC(=O)C(N)CCSC)c2nc(C(C)(C)C)ccc12` (stereo not drawn) [compound 116, 2-Amino-N-(4-(2-tert-butyl-5-(heptyloxy)-6-methoxyquinolin-8-ylamino)pentyl)-4-(methylthio)butanamide], the IC50 was more than 20 µg/mL in data set [1]; 4.76 µg/mL (≈ 8.49 µM) in data set [2]; 4.07 µg/mL (≈ 7.26 µM) in [3]; 3.2 µg/mL (≈ 5.71 µM) in data set [4]; 1.29 µg/mL (≈ 2.3 µM) in data set [5]; more than 20 µg/mL in [7]. Also, the figures for the IC50 in data set [8] and in [10] were more than 20 µg/mL and 4.1 µg/mL (≈ 7.31 µM), respectively. The values for the MFC in [1], in [5] and in data set [8] were more than 20 µg/mL, 10 µg/mL (≈ 17.8 µM) and more than 20 µg/mL, respectively. Further, the MIC in data set [1] is more than 20 µg/mL; in [3] it was 10 µg/mL (≈ 17.8 µM); in data set [5], 10 µg/mL (≈ 17.8 µM); in [6], 5 µg/mL (≈ 8.92 µM); in data set [7], more than 20 µg/mL; in data set [8] it was more than 20 µg/mL. Also, the MBC is 10 µg/mL (≈ 17.8 µM) in data set [3] and more than 20 µg/mL in [7]. The “cytotoxicity CTX” value in data set [9] is listed as “NC (NC, not cytotoxic up to 4760 ng/mL (4.76 μg/mL))”. For the same compound, the 90% effect concentration (IC90) in data set [10] was determined as 12 µg/mL (≈ 21.4 µM).

Consider `CCCCCCCCOc1c(OC)cc(NC(C)CCCNC(=O)C(N)C(C)CC)c2nc(C(C)(C)C)ccc12` (stereo not drawn) [compound 119, 2-Amino-N-(4-(2-tert-butyl-6-methoxy-5-(octyloxy)quinolin-8-ylamino)pentyl)-3-methylpentanamide], for which the IC50 in data set [1] was more than 20 µg/mL; in data set [2], more than 4.76 µg/mL; in data set [3] it was 5.03 µg/mL (≈ 9.03 µM); in data set [4], more than 4.76 µg/mL; in data set [5], 2.87 µg/mL (≈ 5.15 µM); in [7], more than 20 µg/mL. Moreover, the IC50 is more than 20 µg/mL in [8] and 6.04 µg/mL (≈ 10.8 µM) in data set [10]. Besides, the figures for the MFC in data set [1], in data set [5] and in [8] were more than 20 µg/mL, 10 µg/mL (≈ 18 µM) and more than 20 µg/mL, respectively. Moreover, the MIC is more than 20 µg/mL in [1]; more than 20 µg/mL in data set [3]; 10 µg/mL (≈ 18 µM) in data set [5]; more than 20 µg/mL in [6]; more than 20 µg/mL in data set [7]; more than 20 µg/mL in data set [8]. Further, the MBC in data set [3] and in [7] was more than 20 µg/mL in each case. The “cytotoxicity CTX” value in data set [9] is “NC (NC, not cytotoxic up to 4760 ng/mL (4.76 μg/mL))”. Also, the concentration for an effect of 90% (IC90) in data set [10] was 26.9 µg/mL (≈ 48.4 µM).

For `CCCCCCCCOc1c(OC)cc(NC(C)CCCNC(=O)C(N)CCSC)c2nc(C(C)(C)C)ccc12` (stereo not drawn) [compound 120, 2-Amino-N-(4-(2-tert-butyl-6-methoxy-5-(octyloxy)quinolin-8-ylamino)pentyl)-4-(methylthio)butanamide], the IC50 in data set [1] is more than 20 µg/mL; in data set [2], 0.16 µg/mL (≈ 0.278 µM); in data set [3], 11.7 µg/mL (≈ 20.3 µM); in [4] it was 0.15 µg/mL (≈ 0.261 µM); in data set [5] it was 2.74 µg/mL (≈ 4.77 µM); in data set [7], 20 µg/mL (≈ 34.8 µM). The IC50 was more than 20 µg/mL in data set [8] and 6.99 µg/mL (≈ 12.2 µM) in data set [10]. Moreover, the figures for the MFC in [1], in data set [5] and in data set [8] were more than 20 µg/mL, 5 µg/mL (≈ 8.7 µM) and more than 20 µg/mL, respectively. In addition, the MIC in data set [1] was more than 20 µg/mL; in data set [3], 20 µg/mL (≈ 34.8 µM); in data set [5] it was 5 µg/mL (≈ 8.7 µM); in data set [6], 20 µg/mL (≈ 34.8 µM); in [7], more than 20 µg/mL; in data set [8] it was more than 20 µg/mL. For the same compound, the MBC in data set [3] and in data set [7] was more than 20 µg/mL in each case. Also, the “cytotoxicity CTX” value in [9] is listed as “NC (NC, not cytotoxic up to 4760 ng/mL (4.76 μg/mL))”. The 90% effect concentration (IC90) in data set [10] was determined as 26.4 µg/mL (≈ 46 µM).
